In ChEMBL document CHEMBL3871279, “Bioactive Formylated Flavonoids from Eugenia rigida: Isolation, Synthesis, and X-ray Crystallography” (J Nat Prod, 2016):
Converted amounts (≈) assume the structure as drawn. “And” between values parts separate entries of the source, which are not always exact repeats. Equal entries are not always repeated.

Tests used:
[1] = system: Staphylococcus aureus; assay: Antimicrobial activity against Staphylococcus aureus ATCC 29213 by broth microdilution method; type: functional
[2] = Cytotoxicity against human SKOV3 cells assessed as reduction in cell viability after 48 hrs by neutral red dye-based assay; type: functional; conditions: SK-OV-3, 48 h
Summary of the method: (§1)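 Cell lines from ATCC, seeded at 25 000 cells/well and incubated 24 h. Samples added at several concentrations, then 48 h further incubation. Viability read by modified Neutral Red uptake. IC50 taken from dose–response curves of percent decrease in viability against concentration. Doxorubicin positive control, DMSO vehicle control.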

[3] = Cytotoxicity against African green monkey Vero cells assessed as reduction in cell viability after 48 hrs by neutral red dye-based assay; type: toxicity; conditions: African green monkey (Chlorocebus sabaeus); summary of the method: as §1
[4] = Cytotoxicity against pig LLC-PK1 cells assessed as reduction in cell viability after 48 hrs by neutral red dye-based assay; type: toxicity; conditions: pig (Sus scrofa); summary of the method: as §1
[5] = Cytotoxicity against human HeLa cells assessed as reduction in cell viability after 48 hrs by neutral red dye-based assay; type: functional; summary of the method: as §1
[6] = Cytotoxicity against human SK-MEL cells assessed as reduction in cell viability after 48 hrs by neutral red dye-based assay; type: functional; summary of the method: as §1
[7] = Cytotoxicity against human KB cells assessed as reduction in cell viability after 48 hrs by neutral red dye-based assay; type: functional; summary of the method: as §1
[8] = system: Cryptococcus neoformans; assay: Antimicrobial activity against Cryptococcus neoformans ATCC 90113 after 70 to 74 hrs by broth microdilution method; type: functional
Summary of the method: (§2)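 Modified CLSI broth microdilution. Samples serially diluted in 20% DMSO–saline and plated in duplicate. Inocula set by correcting OD630 of suspensions in incubation broth to final target inocula. Amphotericin B drug control. Plates read before and after incubation at 530 nm, or at 544ex/590em for A. fumigatus. IC50 is the concentration giving 50% growth relative to controls. MIC is the lowest concentration allowing no growth.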

[9] = system: Cryptococcus neoformans; assay: Fungicidal activity against Cryptococcus neoformans ATCC 90113 after 70 to 74 hrs by broth microdilution method; type: functional
Summary of the method: (§3)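 Fungicidal end point from the broth microdilution plates (20% DMSO–saline serial dilutions, duplicate wells, OD630-corrected inocula, amphotericin B control). 5 μL from each clear well transferred to agar and incubated. MFC is the lowest test concentration allowing no growth on agar.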

[10] = Cytotoxicity against human BT549 cells assessed as reduction in cell viability after 48 hrs by neutral red dye-based assay; type: functional; conditions: BT-549, 48 h; summary of the method: as §1
[11] = system: Staphylococcus aureus; assay: Antimicrobial activity against methicillin-resistant Staphylococcus aureus ATCC 33591 by broth microdilution method; type: functional
[12] = system: Nakaseomyces glabratus; assay: Antimicrobial activity against Candida glabrata ATCC 90030 after 46 to 50 hrs by broth microdilution method; type: functional; summary of the method: as §2
[13] = system: Pichia kudriavzevii; assay: Antimicrobial activity against Candida krusei ATCC 6258 after 46 to 50 hrs by broth microdilution method; type: functional; summary of the method: as §2
[14] = system: Nakaseomyces glabratus; assay: Fungicidal activity against Candida glabrata ATCC 90030 after 46 to 50 hrs by broth microdilution method; type: functional; summary of the method: as §3
[15] = system: Candida albicans; assay: Antimicrobial activity against Candida albicans ATCC 90028 after 46 to 50 hrs by broth microdilution method; type: functional; summary of the method: as §2
[16] = system: Pichia kudriavzevii; assay: Fungicidal activity against Candida krusei ATCC 6258 after 46 to 50 hrs by broth microdilution method; type: functional; summary of the method: as §3
[17] = system: Aspergillus fumigatus; assay: Fungicidal activity against Aspergillus fumigatus ATCC 204305 after 46 to 50 hrs by broth microdilution method; type: functional; summary of the method: as §3
[18] = system: Aspergillus fumigatus; assay: Antimicrobial activity against Aspergillus fumigatus ATCC 204305 after 46 to 50 hrs by broth microdilution method; type: functional; summary of the method: as §2
[19] = system: Candida albicans; assay: Fungicidal activity against Candida albicans ATCC 90028 after 46 to 50 hrs by broth microdilution method; type: functional; summary of the method: as §3
[20] = system: Staphylococcus aureus; assay: microbe, parasite or virus in culture; conditions: ATCC 29213
[21] = system: Staphylococcus aureus; assay: microbe, parasite or virus in culture; conditions: ATCC 33591
[22] = Nakaseomyces glabratus, ATCC 90030

SMILES | IC50 [8] [µM] | MIC [8] [µM] | IC50 [12, 22] [µM] | MIC [12, 22] [µM] | IC50 [13] [µM] | IC50 [2] [µM] | IC50 at 48 h [3] [µM] | IC50 at 48 h [4] [µM] | IC50 [5] [µM] | IC50 [6] [µM] | IC50 [7] [µM] | MFC [9] [µM] | IC50 [10] [µM] | MFC [14] [µM] | other results
O=Cc1c(O)cc(O)c(C(=O)CCc2ccccc2)c1O | 10.5 | 17.4 (≈ 4.98 µg/mL) | 11.3 | 69.9 (≈ 20 µg/mL) |  | > 10 | > 10 | > 10 | > 10 | > 10 | > 10 | 17.4 (≈ 4.98 µg/mL) | > 10 |  | IC50 [1]: 17.4 µM; IC50 [11]: 36.6 µM
O=Cc1c(O)cc(O)c(C(=O)/C=C/c2ccccc2)c1O | 24.5 | 70.4 (≈ 20 µg/mL) |  |  | 34.1 | > 10 | > 10 | > 10 | > 10 | > 10 | > 10 | 70.4 (≈ 20 µg/mL) | > 10 | 70.4 (≈ 20 µg/mL) | IC50 [15]: 68.9 µM; IC50 [12]: 10 µM and 35.2 µM
O=C1CC(c2ccccc2)Oc2cc(O)cc(O)c21 (racemic) | 28.8 | 78.1 (≈ 20 µg/mL) | 42.9 |  | 65.5 | > 10 | > 10 | > 10 | > 10 | > 10 | > 10 |  | > 10 |  | 
C[C@@H]1[C@H](O)[C@@H](C)/C=C/C=C/C=C/C=C/C=C/C=C/C=C/[C@H](O[C@@H]2O[C@H](C)[C@@H](O)[C@H](N)[C@@H]2O)C[C@@H]2O[C@](O)(C[C@@H](O)C[C@@H](O)[C@H](O)CC[C@@H](O)C[C@@H](O)CC(=O)O[C@H]1C)C[C@H](O)[C@H]2C(=O)O [AMPHOTERICIN B] | 0.2 | 0.3 (≈ 0.277 µg/mL) | 0.2 | 0.7 (≈ 0.647 µg/mL) | 0.6 |  |  |  |  |  |  | 0.3 (≈ 0.277 µg/mL) |  | 0.7 (≈ 0.647 µg/mL) | MIC [13]: 1.3 µM (≈ 1.2 µg/mL); MFC [16]: 1.4 µM (≈ 1.29 µg/mL); MFC [17]: 5.4 µM (≈ 4.99 µg/mL); IC50 [18]: 1.4 µM; MIC [18]: 2.7 µM (≈ 2.5 µg/mL); MFC [19]: 0.7 µM (≈ 0.647 µg/mL)
O=C(O)c1cn(C2CC2)c2cc(N3CCNCC3)c(F)cc2c1=O [CIPROFLOXACIN] |  |  |  |  |  |  |  |  |  |  |  |  |  |  | MBC [20]: 1.5 µM (≈ 0.497 µg/mL); MBC [21]: 3 µM (≈ 0.994 µg/mL); IC50 [11]: 0.2 µM
COc1cccc2c1C(=O)c1c(O)c3c(c(O)c1C2=O)C[C@@](O)(C(=O)CO)C[C@@H]3O[C@H]1C[C@H](N)[C@H](O)[C@H](C)O1 [DOXORUBICIN] |  |  |  |  |  | 2.6 | > 10 | 17 | 4 | 1.5 | 3.8 |  | 3.6 |  | 

The next lines start with results.

IC50 [8] [µM] | MIC [8] [µM] | IC50 [12, 22] [µM] | MIC [12, 22] [µM] | IC50 [13] [µM] | SMILES | IC50 [2] [µM] | IC50 at 48 h [3] [µM] | IC50 at 48 h [4] [µM] | IC50 [5] [µM] | IC50 [6] [µM] | IC50 [7] [µM] | MFC [9] [µM] | IC50 [10] [µM] | MFC [14] [µM] | other results
19.3 |  | 7.2 | 35.2 (≈ 10 µg/mL) | 41.2 | O=Cc1c(O)cc(O)c2c1O[C@@H](c1ccccc1)CC2=O | > 10 | > 10 | > 10 | > 10 | > 10 | > 10 |  | > 10 | 70.4 (≈ 20 µg/mL) | 
63.2 | 70.4 (≈ 20 µg/mL) | 6.7 | 35.2 (≈ 10 µg/mL) | 33.2 | O=Cc1c(O)cc2c(c1O)C(=O)C[C@@H](c1ccccc1)O2 | > 10 | > 10 | > 10 | > 10 | > 10 | > 10 |  | > 10 | 70.4 (≈ 20 µg/mL) | 
44.4 | 70.4 (≈ 20 µg/mL) | 7.4 | 35.2 (≈ 10 µg/mL) | 29.9 | O=Cc1c(O)cc(O)c2c1O[C@H](c1ccccc1)CC2=O | > 10 | > 10 | > 10 | > 10 | > 10 | > 10 | 70.4 (≈ 20 µg/mL) | > 10 |  | 
61.5 |  | 12.6 | 70.4 (≈ 20 µg/mL) |  | O=Cc1c(O)cc2c(c1O)C(=O)C[C@H](c1ccccc1)O2 | > 10 | > 10 | > 10 | > 10 | > 10 | > 10 |  | > 10 | 70.4 (≈ 20 µg/mL) | 
 |  | 10.8 |  |  | O=Cc1c(O)cc2oc(-c3ccccc3)cc(=O)c2c1O | > 10 | > 10 | > 10 | > 10 | > 10 | > 10 |  | > 10 |  | 
